Measured values reported in ChEMBL document CHEMBL1138662, “Macrocyclic diacylglycerol-bis-lactones as conformationally constrained analogues of diacylglycerol-lactones. Interactions with protein kinase C” (J Med Chem, 2004).

Experiments:
[1] = Partition coefficient (logP); type: physicochemical; settings: octanol/water
[2] = Displacement of [20-3H]-phorbol 12,13-dibutyrate (PDBU) from recombinant Protein kinase C alpha (C1a/C1b domain) in presence of phosphatidyl serine
In short: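 Competition binding: displacement of bound [20-3H]phorbol 12,13-dibutyrate from recombinant PKCα isozyme with phosphatidylserine present. IC50 derived by fitting data to a theoretical noncooperative competitive inhibition curve; binding affinity reported as Ki.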

logP [1] | Ki [2] [nM] | SMILES
7.11 |  | CCCCCCCCCCCCCCCCC/C=C1/CC(CO)(COC(C)=O)OC1=O (stereo not given)
-0.08 | 1800 | O=C1CCCCCC/C=C2\CC(CO)(CO1)OC2=O (stereo not given)
5.81 | 10.3 | O=C1CCCCCCCCCCCCCCCCCC/C=C2/CC(CO)(CO1)OC2=O (stereo not given)
7.11 | 28 | CCCCCCCCCCCCCCCCC/C=C1\CC(CO)(COC(C)=O)OC1=O (stereo not given)
5.25 | 1000 | CCCCCCCCCCCCCC(=O)OCC(CO)OC(C)=O (stereo not given)
3.85 | 12.2 | O=C1CCCCCCCCCCCCCC/C=C2\CC(CO)(CO1)OC2=O (stereo not given)
4.53 | 138 | CCCCCCCCCCCCCC(=O)OCC1(CO)CCC(=O)O1 (stereo not given)
5.81 | 22 | O=C1CCCCCCCCCCCCCCCCCC/C=C2\CC(CO)(CO1)OC2=O (stereo not given)
1.88 | 52.7 | O=C1CCCCCCCCCC/C=C2/CC(CO)(CO1)OC2=O (stereo not given)
3.85 | 6.07 | O=C1CCCCCCCCCCCCCC/C=C2/CC(CO)(CO1)OC2=O (stereo not given)
5.36 | 77.8 | CCCCCCCCCCCCC/C=C1\CC(CO)(COC(C)=O)OC1=O (stereo not given)
5.36 | 35.1 | CCCCCCCCCCCCC/C=C1/C[C@@](CO)(COC(C)=O)OC1=O (stereo in doubt)
 | 35 | CCCCCCCCCCCCC/C=C1/C[C@@](CO)(COC(C)=O)OC1=O (stereo in doubt; 3)

SMILES | logP [1] | Ki [2] [nM]
CC(C)CC(C/C=C1/CC(CO)(COC(=O)C(C)(C)C)OC1=O)CC(C)C (stereo not given) |  | 2.9
